According to ChEMBL document CHEMBL1140923, “Discovery of imidazo[1,2-b]thiazole derivatives as novel SIRT1 activators” (J Med Chem, 2009):
Active and inactive are the calls of the source. No cut-off for these calls is given here.

Legend:
[1] = Terminal half life in Sprague-Dawley rat at 100 mg/kg, po or 10 mg/kg, iv; type: ADME, organism-based; settings: in vivo, read-out: beta t1/2 (converted)
How it was run: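 Male Sprague-Dawley rats (250 g, 3 per dose group) received 100 mg/kg by oral gavage in 2% HPMC + 0.2% DOSS, or 10 mg/kg iv by tail vein in 10% ethanol/40% PEG/50% H2O. Blood was drawn at 0.033-24 h postdose for drug levels.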

Mus musculus = test: Antidiabetic activity in diet-induced obesity C57BL/6 mouse model assessed as reduction of plasma insulin level at 100 mg/kg, po daily once after 2 weeks; type: functional, organism-based; parameters: dose 100 mg/kg
How it was run: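 Male C57BL/6 mice were fed a 60%-fat diet from 9 weeks of age until about 40 g, in groups of 6-10. They were dosed by oral gavage once daily in 2% HPMC + 0.2% DOSS, with 29 at 100 mg/kg and rosiglitazone at 5 mg/kg, alongside vehicle groups on lean and high-fat diet. Fed glucose was read at weeks 2, 4, 6, 8 and 10. Clinical chemistry and hematology were also measured. Analysis by ANOVA.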

[2] = AUC in C57BL/6 mouse at 100 mg/kg, po or 10 mg/kg, iv; type: ADME, organism-based; settings: plasma
How it was run: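 Male C57BL/6 mice (18-22 g; 3 per dose group per time point), given 100 mg/kg po as the hydrochloride salt in 2% HPMC + 0.2% DOSS, or 10 mg/kg iv by tail vein in 10% ethanol/40% polyethylene glycol/50% H2O. Plasma was taken at 5, 30, 120 and 360 min after dosing and drug levels were measured.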

Salmonella typhimurium = test: Mutagenic activity in Salmonella Typhimurium TA98 in presence of S9 activation; type: toxicity, organism-based; settings: salmonella enterica subsp. enterica serovar typhimurium
[3] = target: T1, Muscarinic acetylcholine receptor M2 (Homo sapiens, UniProt P08172); test: Inhibition of muscarinic M2 receptor
T1 sequence (P08172 whole entry): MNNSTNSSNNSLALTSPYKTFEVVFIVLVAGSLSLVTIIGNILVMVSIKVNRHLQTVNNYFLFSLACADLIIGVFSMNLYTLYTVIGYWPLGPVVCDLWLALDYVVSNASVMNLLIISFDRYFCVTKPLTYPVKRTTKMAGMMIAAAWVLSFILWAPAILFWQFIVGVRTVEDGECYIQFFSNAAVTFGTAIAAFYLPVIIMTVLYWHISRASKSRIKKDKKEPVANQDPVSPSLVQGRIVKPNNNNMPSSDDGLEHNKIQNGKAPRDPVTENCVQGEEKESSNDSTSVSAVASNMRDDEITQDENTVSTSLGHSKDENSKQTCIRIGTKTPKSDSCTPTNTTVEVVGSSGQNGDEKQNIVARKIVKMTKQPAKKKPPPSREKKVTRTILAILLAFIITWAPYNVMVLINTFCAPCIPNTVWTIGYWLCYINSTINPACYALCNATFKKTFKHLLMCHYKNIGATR

Cytochrome P450 2C9 = Cytochrome P450 2C9 (Homo sapiens, UniProt P11712); test: Inhibition of CYP2C9 at 25 uM; type: ADME
How it was run: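 Inhibition of CYP isozymes was tested up to a highest concentration of 25 µM.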

Chain of Cytochrome P450 2C9 (P11712 whole entry): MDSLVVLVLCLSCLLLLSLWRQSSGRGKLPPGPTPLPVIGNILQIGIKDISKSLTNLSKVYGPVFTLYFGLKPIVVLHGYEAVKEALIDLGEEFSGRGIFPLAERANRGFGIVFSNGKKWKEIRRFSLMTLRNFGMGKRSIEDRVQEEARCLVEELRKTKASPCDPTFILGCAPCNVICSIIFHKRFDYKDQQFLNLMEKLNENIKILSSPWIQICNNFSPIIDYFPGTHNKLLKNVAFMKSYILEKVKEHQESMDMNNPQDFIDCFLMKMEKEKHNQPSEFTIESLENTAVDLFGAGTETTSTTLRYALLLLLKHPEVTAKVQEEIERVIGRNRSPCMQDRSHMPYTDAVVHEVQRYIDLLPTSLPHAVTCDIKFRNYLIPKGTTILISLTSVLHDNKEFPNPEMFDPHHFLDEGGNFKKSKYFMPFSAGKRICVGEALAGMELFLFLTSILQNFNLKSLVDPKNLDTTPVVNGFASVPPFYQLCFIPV

O=C(Nc1ccccc1-c1cn2c(CN3CCNCC3)csc2n1)c1cnc2ccccc2n1
half-life [1]: 8.4 h
Activity (Mus musculus): Active
AUC [2]: 7900 ng·h/mL
Activity (Salmonella typhimurium): Non-toxic
IC50 [3]: 6.28 µM
Activity (Cytochrome P450 2C9): Not Active
